Screens from PubChem.
Hits are enriched below; roughly 3.7% of the tested compounds scored in any of these assays.
Kir21 block – inhibitors of mouse Kir2.1 inward-rectifier potassium channel; HEK293-Kir2.1, FluxOR thallium flux fluorescence; stronger effect = lower value; 310,000 compounds, 0.85% hits; AID 1672; P35561; B-score at 10 µM;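 active means fluorescence ratio B-score at or below minus 3 SD of library scores, with starting-brightness B-score within 2 SD, cut at about -4.2 in these data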;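 further: channel flux triggered by added potassium and thallium sulfate stimulus; B-score of peak minus minimum fluorescence over baseline after thallium stimulus; more negative B-score means stronger Kir2.1 block with less thallium influx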
KCNK9 inh – human KCNK9 channel inhibition; HEK293 KCNK9, FluxOR thallium flux fluorescence; stronger effect = lower value; AID 488922; Q9NPC2; B-score at 10 µM; 310,000 compounds, 1.2% hits;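 active means ratio B-score over 3 SD below the library mean, with starting fluorescence within 5 SD of its mean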;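 further: negative B-score means less thallium flux so channel inhibition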
Target sequence (Q9NPC2 whole entry, looked up): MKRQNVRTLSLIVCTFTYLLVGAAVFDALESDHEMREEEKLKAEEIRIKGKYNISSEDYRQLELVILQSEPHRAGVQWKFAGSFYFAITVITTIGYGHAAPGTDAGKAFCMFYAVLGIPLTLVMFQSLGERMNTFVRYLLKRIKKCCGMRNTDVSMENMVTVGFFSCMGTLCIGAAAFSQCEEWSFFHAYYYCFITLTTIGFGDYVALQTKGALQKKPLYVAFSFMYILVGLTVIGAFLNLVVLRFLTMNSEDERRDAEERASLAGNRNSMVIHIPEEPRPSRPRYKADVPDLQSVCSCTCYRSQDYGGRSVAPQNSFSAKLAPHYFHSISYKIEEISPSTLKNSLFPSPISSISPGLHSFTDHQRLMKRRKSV
KCNQ1 act – human KCNQ1 channel potentiation or activation; P51787; CHO-K1 KCNQ1, thallium flux FluxOR fluorescence; stronger effect = higher value; B-score at 10 µM; 310,000 compounds, 0.35% hits; AID 2648;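 active means fluorescence ratio B-score, a plate-corrected score, at least three library SD, with initial intensity B-score within 5 SD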
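System: CHO-K1 cells stably expressing KCNQ1 / Medium: assay buffer for compound exposure, DMSO matched across wells / Reagent: thallium- and potassium-containing depolarizing buffer / Compound: one concentration, matched DMSO / Incubation: 20 min compound pretreatment at room temperature / Measured by: kinetic FluxOR fluorescence, 10 s baseline plus 110 s post-stimulus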
KCNQ1 block – human KCNQ1 channel inhibition; AID 2642; P51787; CHO-K1 KCNQ1, FluxOR thallium flux fluorescence; stronger effect = higher value; B-score at 10 µM; 310,000 compounds, 1.3% hits;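 active means compounds whose thallium flux B-score, printed positive for inhibition, exceeds three library SD while starting fluorescence stays within three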;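 further: channel opened by potassium depolarization with thallium stimulus after 20 min compound exposure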
KCNK3 block – human KCNK3 channel inhibition, primary screen; 340,000 compounds, 0.84% hits; AID 602410; B-score at 10 µM; O14649; CHO-KCNK3 thallium flux, FluxOR fluorescence; stronger effect = lower value;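 active means B-score under library mean minus 4 SD, starting fluorescence ratio at most library mean plus 5 SD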;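 further: more negative B-score means stronger inhibition of thallium flux through KCNK3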
hERG protect – hERG (human) protection from proarrhythmic block. Q12809. CHO-hERG, FluxOR thallium flux, dofetilide IC70 present. AID 1511. 310,000 compounds, 0.51% hits. activation (rescue from dofetilide block), less the hit threshold, % at 10 µM;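 active means activation above the mean of controls blocked by dofetilide plus 5 SD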;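 further: thallium influx through hERG after potassium depolarization seen as dye fluorescence rise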
Active calls of the source: *; i = inactive; / = not tested or not shown.

SMILES | Kir21 block | KCNK9 inh | KCNQ1 act | KCNQ1 block | KCNK3 block | hERG protect
Cc1nc(N2CCN(Cc3ccccc3)CC2)c(C#N)c2c1COC(C)(C)C2 | -7.5* | i | i | i | i | -12
O=C(Nc1ccccc1Oc1ccccc1)c1ccccc1F | -0.44 | i | i | i | i | -12
COc1ccc(C2c3cc(OC)c(OC)cc3CCN2C(=O)c2cccc([N+](=O)[O-])c2)cc1OC (centres undefined) | -0.26 | i | i | i | i | -4
COc1ccccc1NCCC(=O)OCC(=O)NC1CCCCCC1 | -7.7* | i | i | i | i | -4
CCOc1ccc(C(=O)N2CCc3cc(OC)c(OC)cc3C2)cc1OCC | -0.01 | i | i | i | i | -16
COc1ccc(S(=O)(=O)CCC(=O)N2c3ccccc3CC2C)cc1 (centres undefined) | -4.6* | i | i | i | i | -8
CCSC1=N/C(=C\c2ccc(C(=O)O)cc2)C(=O)S1 | -1.4 | i | i | i | i | -14
C=CCn1c(O)c(N=NC(=S)Nc2ccc(OC)cc2)c2ccccc21 | -5.3* | i | 17* | i | i | 3
COc1ccc(-n2nc(C(=O)NCC(=O)N3CCN(c4ccccn4)CC3)c3ccccc3c2=O)cc1Cl | -0.73 | i | i | i | i | -5
COc1ccccc1CCNCc1ccc(OC)c(OCc2ccccc2)c1 | -8.5* | i | i | i | i | -24
CCn1c2c(c3cc(Br)ccc31)CCC/C2=N\O | -0.51 | i | i | i | i | -4
CN(Cc1ccco1)C(=O)Cn1ncc2c([nH]c3ccccc32)c1=O | -0.44 | i | i | i | i | -17
CCCCN(CCCC)c1nc(OC)nc(-n2nnc(C(C)=O)c2C)n1 | -0.01 | -6.6* | i | i | i | -16
CCOc1ccc(CCNC(=O)COC(=O)c2cccc(S(=O)(=O)N3CCCCC3)c2)cc1OCC | 0.17 | -7.9* | i | i | i | -18
O=C(O)/C=C\C(=O)Nc1ccc(N2CCN(c3ccc(Cl)cc3)CC2)cc1 | 1.1 | i | i | i | i | -1
O=C(OC1CCOC1=O)c1ccc(CO)cc1 (centres undefined) | -1.1 | i | i | i | i | -4
S=c1nn[nH]n1C12CC3CC(CC(C3)C1)C2 | 0.83 | i | 9* | i | i | 14*
O=C(Nc1ccccc1)N1CCN(c2cccc(C(F)(F)F)c2)CC1 | -0.25 | -7.4* | i | i | i | -9
CC(C)Cn1c(O)c(N=NC(=O)c2cccc(S(=O)(=O)N3CCCCC3)c2)c2ccccc21 | -1.3 | -7.9* | i | i | i | -10
Cn1c(=O)n(Cc2ccc(Br)cc2)c2ccccc21 | 0.06 | i | i | i | i | -9
Nn1c(Cc2cccc3ccccc23)nnc1SCCOc1ccc(Br)cc1 | -1.1 | i | i | i | i | -3
CCOC(=O)c1[nH]c2ccc(OC)cc2c1NS(=O)(=O)c1ccc(OC)cc1OC | 0.12 | i | i | i | i | -18
CCCCCCCCCCn1ccc(=N)cc1 | -3.1 | i | i | 9* | i | -24
CCCCOCCCn1c(-c2ccco2)nc2nc3ccccc3nc21 | -0.32 | i | i | i | i | -25
CC(C)(C)Nc1c2ccccc2nc2ccccc12 | -4.5* | i | i | i | i | -8
SMILES | Kir21 block | KCNK9 inh | KCNQ1 act | KCNQ1 block | KCNK3 block | hERG protect
Cn1c(=O)c2c(nc(N3CCc4ccccc4C3)n2C)n(C)c1=O | 2 | i | i | i | i | -5
O=C(NC(Cc1c[nH]c2ccccc12)C(=O)N/N=C/c1cccc2ccccc12)c1cccs1 (centres undefined) | -0.07 | i | i | 6* | i | -17
COc1ccc(NC(=O)C(=O)NNC(=O)C(C)Oc2ccc(Cl)cc2Cl)cc1 (centres undefined) | -0.25 | i | 108* | i | i | 35*
Cc1[nH]n(-c2ccc(Cl)cc2)c(=O)c1/C=N/c1nnc(-c2ccccc2)s1 | 0.13 | i | 9* | i | i | 88*
Cc1ccc(Cl)c(OCCCCN(C)Cc2ccccc2)c1 | -9.5* | i | i | i | i | -9
CCCN(C(=O)c1ccccc1Cc1ccccc1)C1CCS(=O)(=O)C1 (centres undefined) | -0.05 | i | i | i | i | -9
O=C(Nc1cccc(Cl)c1)c1cc(N=Nc2ccc([N+](=O)[O-])cc2Cl)ccc1O | -2.3 | i | i | 7* | i | -13
O=C(OCc1ccccc1)/C(=C(\O)c1ccccc1Br)c1ccc(-c2ccccc2)cn1 | 1.4 | i | i | i | i | -18
O=C(COc1ccc(Br)cc1)NCCCN1CCCC1=O | / | / | / | / | i | /
O=C(Nc1ccncc1)C1CCN(S(=O)(=O)c2c(Cl)cccc2Cl)CC1 | 1.3 | -7* | i | i | i | -14
COc1ccc2nc(NC(=O)Nc3ccccc3)sc2c1 | 0.05 | i | i | i | i | -7
COc1ccccc1CC(=O)N1CCC(n2nccc2NC(=O)C2CCOC2)CC1 (centres undefined) | 0.46 | i | i | i | i | -11
Cc1c(-c2ccn[nH]2)cc(NC(=O)c2ccc(Cl)cc2)c(=O)n1N | -0.25 | i | i | i | i | 5.0*
CC(C)NC(=O)C(=O)NNC(=O)CCc1ccccc1 | -0.2 | i | i | i | i | -6
COC(=O)c1cccnc1NC(=S)NC1CCCCC1 | 1.2 | i | 18* | i | i | 0
CCN1CCN(S(=O)(=O)c2ccc(Cl)c(C(=O)N(CCc3ccccc3)Cc3ccccc3)c2)CC1 | / | / | / | / | i | /
O=C(NCc1nc2ccccc2[nH]1)C1=C[C@H](C2CCCCC2)C[C@H](OCc2ccc(CO)cc2)O1 | -0.14 | i | i | i | i | -7
CCn1cc(C(=O)NCCC(C)C)c(=O)c2cc(F)c(N3CCN(C)CC3)cc21 | 0.69 | i | i | i | i | -6
CCCCN(C(=O)c1ccc(-c2ccc(Cl)cc2)o1)c1c(N)n(CCCC)c(=O)[nH]c1=O | / | / | / | / | i | /
O=C(NC1CCCCC1)C1CCCN(S(=O)(=O)c2cccc3cccnc23)C1 (centres undefined) | -0.01 | i | i | i | i | -14
CN(CC(=O)NCc1ccccc1)Cc1cccc(F)c1 | 1.6 | i | i | i | i | -5
Cc1ccc(NS(=O)(=O)c2cccc3cccnc23)cc1Cl | -0.55 | i | i | i | i | -6
